In ChEMBL document CHEMBL1154300, “Monoterpenoid indole alkaloids from Alstonia yunnanensis” (J Nat Prod, 2009):

Experiments:
[1] = target: T1, Polyunsaturated fatty acid 5-lipoxygenase (Homo sapiens) (UniProt P09917); experiment: Inhibition of 5-LOX at 100 uM after 5 mins
T1 sequence (whole entry): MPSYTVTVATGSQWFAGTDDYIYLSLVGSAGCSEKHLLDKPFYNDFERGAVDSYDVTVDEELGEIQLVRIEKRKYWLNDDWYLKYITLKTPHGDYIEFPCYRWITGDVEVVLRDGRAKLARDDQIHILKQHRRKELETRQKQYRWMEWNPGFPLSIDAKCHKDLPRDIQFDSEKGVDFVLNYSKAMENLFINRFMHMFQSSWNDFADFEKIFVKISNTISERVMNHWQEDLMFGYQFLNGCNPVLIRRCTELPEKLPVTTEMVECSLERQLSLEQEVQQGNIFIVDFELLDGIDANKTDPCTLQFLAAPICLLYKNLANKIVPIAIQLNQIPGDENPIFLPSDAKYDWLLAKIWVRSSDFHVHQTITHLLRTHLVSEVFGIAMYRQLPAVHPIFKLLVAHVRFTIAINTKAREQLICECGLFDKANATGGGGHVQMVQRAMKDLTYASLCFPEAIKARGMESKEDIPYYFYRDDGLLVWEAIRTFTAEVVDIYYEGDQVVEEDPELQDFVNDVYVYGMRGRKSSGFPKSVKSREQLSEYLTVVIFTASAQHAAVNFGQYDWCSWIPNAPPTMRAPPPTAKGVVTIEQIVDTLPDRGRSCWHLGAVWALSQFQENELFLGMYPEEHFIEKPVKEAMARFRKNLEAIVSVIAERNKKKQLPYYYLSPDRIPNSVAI
Outline: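 Tested in an anti-inflammatory panel against Cox-1, Cox-2 and 5-Lox.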

PANC-1 = experiment: Cytotoxicity against human PANC1 cells after 48 hrs by MTT assay; type: functional, cell-based; settings: PANC-1, 48 h
[2] = target: Prostaglandin G/H synthase 1 (Homo sapiens) (UniProt P23219); settings: at 100 µM
Prostaglandin G/H synthase 1 (Homo sapiens), sequence (P23219 whole entry): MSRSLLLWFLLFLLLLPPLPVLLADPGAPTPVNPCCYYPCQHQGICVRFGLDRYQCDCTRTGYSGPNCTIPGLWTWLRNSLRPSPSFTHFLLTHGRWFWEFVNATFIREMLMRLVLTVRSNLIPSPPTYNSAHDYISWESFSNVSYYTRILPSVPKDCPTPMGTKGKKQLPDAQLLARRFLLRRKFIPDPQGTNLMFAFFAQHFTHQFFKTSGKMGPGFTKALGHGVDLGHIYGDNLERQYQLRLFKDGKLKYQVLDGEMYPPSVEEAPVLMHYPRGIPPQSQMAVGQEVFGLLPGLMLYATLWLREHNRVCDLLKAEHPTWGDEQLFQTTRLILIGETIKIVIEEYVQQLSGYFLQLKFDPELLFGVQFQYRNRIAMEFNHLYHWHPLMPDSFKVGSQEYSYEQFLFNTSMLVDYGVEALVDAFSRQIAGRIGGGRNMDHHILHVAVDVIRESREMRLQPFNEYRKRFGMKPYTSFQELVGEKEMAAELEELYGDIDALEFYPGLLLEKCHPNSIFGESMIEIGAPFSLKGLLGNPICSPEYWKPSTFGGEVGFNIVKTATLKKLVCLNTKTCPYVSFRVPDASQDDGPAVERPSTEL

HL-60 = experiment: Cytotoxicity against human HL60 cells after 48 hrs by MTT assay; type: functional, cell-based; settings: HL-60, 48 h

| Compound | inhibition [1] | IC50 (PANC-1) | inhibition [2] | IC50 (HL-60) |
| --- | --- | --- | --- | --- |
| C/C=C1/C[N+]2([O-])[C@H]3CC1C1C(OC(C)=O)[C@@]4(C[C@@H]12)C3=Nc1ccccc14 (some centres not stated) [ALSTOYUNINE E] | 77.2% | > 40 µM | 41.8% | > 40 µM |
| CC[C@@]12CC(C(=O)OC)=C3Nc4cc(OC)ccc4[C@@]34CCN(C(=O)[C@@H]3O[C@@H]31)[C@@H]24 [ALSTOYUNINE G] | < 0% | > 40 µM | 37.2% | > 40 µM |
| CO[C@@H]1O[C@@H](O)[C@H]2C3C[C@H]4c5[nH]c6ccccc6c5C[C@@H]([C@@H]31)N4[C@H]2C [ALSTOYUNINE B] | 33.5% | > 40 µM | 26.8% | > 40 µM |
| CC(=O)OC1C2C3C[C@H]4C5=[N+]([O-])c6ccccc6[C@]51C[C@@H]2[N+]4([O-])[C@@H](C)[C@@H]3C(=O)O (some centres not stated) [ALSTOYUNINE D] | < 0% | > 40 µM | 39.3% | > 40 µM |
| CC[C@@]12CC(C(=O)OC)=C3Nc4cc(OC)ccc4[C@@]34CCN(C[C@@H](Cl)[C@@H]1O)[C@@H]24 [ALSTOYUNINE H] | 0.84% | > 40 µM | < 0% | > 40 µM |
| CC(=O)OC1C2C3C[C@H]4C5=[N+](C)c6ccccc6[C@]51C[C@@H]2[N+]4([O-])[C@@H](C)[C@@H]3C(=O)[O-] (some centres not stated) | < 0% | > 40 µM | 45% | > 40 µM |
| COC(C)[C@H]1C2C[C@H]3C4=Nc5ccccc5[C@]45C[C@@H](C2C5OC(C)=O)N3[C@@H]1O (some centres not stated) [ALSTOYUNINE F] | 61.8% | 21.7 µM | 39.8% | 3.89 µM |
| CO[C@@H]1O[C@@H](O)[C@@H]2C3C[C@H]4c5[nH]c6ccccc6c5C[C@@H]2N4[C@@H](C)[C@H]31 [ALSTOYUNINE A] | 38.4% | > 40 µM | 27.8% | > 40 µM |
